TRPML3 ag: human mucolipin-3 channel agonism; hit rate 0.29% among 220,000; AID 1448; Q8TDD5; activation, % at 3 µM; HEK293 TRPML3-YFP, Fluo-8 calcium fluorescence; 100% = the carbachol control signal;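 active means activation above its plate's cutoff, the mean activation of the plate's test wells plus 3 SD, cut at about 12% in these data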;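 further: 0% = DMSO only wells and 100% = carbachol wells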
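Material: TRPML3-YFP stable HEK293 cells | Dosing: One concentration, 3 µM nominal, 0.3% DMSO | Timing: 125 s total fluorescence read per well | Technique: Fluo-8 calcium dye fluorescence, ex 470-495, em 515-575 nm | Measure: Percent activation from peak-to-basal fluorescence ratio, scaled between DMSO and carbachol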
V1R ag counter: activates human V1a receptor in oxytocin agonist counter-screen; hit rate 0.25% among 320,000; AID 2797; CHO-V1R cells, Fluo-8 calcium fluorescence, agonist mode; 0% DMSO, 100% 3 nM vasopressin; activation, % at 3 µM; P37288;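 active means activation above the mean activation of all tested compounds plus 3 SD, per screening run, cut at about 20% in these data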;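 further: signal is peak over basal fluorescence ratio across a 100 second FLIPR read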
Target sequence (P37288 whole entry, looked up): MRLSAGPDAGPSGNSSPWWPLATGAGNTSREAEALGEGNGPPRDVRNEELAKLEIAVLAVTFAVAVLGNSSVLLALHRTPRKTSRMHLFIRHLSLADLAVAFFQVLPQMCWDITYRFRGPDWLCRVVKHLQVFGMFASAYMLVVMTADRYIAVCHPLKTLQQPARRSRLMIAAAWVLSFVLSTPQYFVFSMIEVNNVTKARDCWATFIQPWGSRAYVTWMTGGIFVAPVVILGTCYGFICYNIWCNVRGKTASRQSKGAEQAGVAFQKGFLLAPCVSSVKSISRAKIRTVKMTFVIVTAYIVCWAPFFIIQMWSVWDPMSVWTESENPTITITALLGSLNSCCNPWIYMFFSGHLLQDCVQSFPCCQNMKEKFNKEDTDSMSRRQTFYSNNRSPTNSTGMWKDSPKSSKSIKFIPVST
TRPN1 ag: agonists of zebrafish TRPN1 channel; HEK293 zebrafish TRPN1-YFP, Fluo-8 calcium fluorescence; 100% = response to 87 µM carbachol; activation, % at 3 µM; hit rate 0.18% among 220,000; AID 1424;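 active means activation above its plate's cutoff, the mean activation of test wells on that plate plus 3 SD, cut at about 19% in these data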;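 further: 0% = DMSO alone and 100% = 87 µM carbachol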
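Assay system: Zebrafish TRPN1-YFP in HEK293 cells | Incubation: Dye loading 1 h at 37 °C, then 30 min room temperature | Measured by: Kinetic Fluo-8 fluorescence, ex 470-495, em 515-575 nm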
OXTR potentiator: human OXTR potentiation | P30559 | CHO-OTR cells, Fluo-8 calcium fluorescence, potentiator mode; 0% = oxytocin EC15, 100% = EC100 | activation, % at 3 µM | hit rate 0.061% among 320,000 | AID 2445;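 active means activation above that plate's cutoff, the mean activation of tested compounds plus 3 SD, cut at about 6.6% in these data, passing the limit was not always enough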;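 further: 100% uses oxytocin at 75 nM as the full agonist control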
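Material: human OTR in CHO cells. Compound: 3.0 µM, one dose. Timing: compound 6 min at room temperature before oxytocin, 100 s read. Evaluation: % activation of max/min ratio relative to oxytocin controls. Replication: single well per compound, singlicate. Signal: Fluo-8 calcium dye fluorescence.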
OXTR agonist: activates the human oxytocin receptor. CHO-OTR cells, Fluo-8 calcium fluorescence; normalized: DMSO 0%, oxytocin 100%. activation, % at 3 µM. hit rate 0.32% among 320,000. AID 2435;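 active means activation above the mean of all tested compounds plus 3 SD, cutoff set per screening run, cut at about 20% in these data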;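 further: peak over basal fluorescence ratio from a 100 s FLIPR kinetic read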
OXTR pot confirm: human OXTR potentiation, confirmation | shares compounds with OXTR potentiator | CHO-OTR cells, Fluo-8 calcium fluorescence; scaled from low-dose to maximal oxytocin | activation, % at 3 µM | 180 tested, under 10 active | AID 434985;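 active means mean percent activation over triplicates above a cutoff set from solvent-only control plates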;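 further: compounds tested in the presence of an EC15 dose of oxytocin; 0% = EC15 oxytocin with DMSO and 100% = EC100 oxytocin with DMSO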
The depositor's hits bear a star; · = no result shown. In the library only some 0.55% were active in any assay of this set; here they are far more common.

SMILES	TRPML3 ag	V1R ag counter	TRPN1 ag	OXTR potentiator	OXTR agonist	OXTR pot confirm
O=C(COc1ncnc2ccc(Br)cc12)NC1CCCC1	·	0	·	13*	1	-6
O=C(O)c1ccc(N/N=C2/CCCc3ccccc32)cc1	0	10	1	-32	16	·
COc1ccc(OC)c(/C=C2\NC(=O)NC2=O)c1	·	0	·	6	0	·
Cc1cccc(NC(=S)NC(=O)CCc2ccccc2)c1	0	-1	-1	-9	-3	·
CCOC(=O)c1nc(C)n(-c2ccc(Cl)cc2)n1	0	0	1	9.9*	-1	-1
C=CCN1C(=O)/C(=C/c2ccc(OCC(=O)O)cc2)S/C1=N/c1nccs1	0	0	-1	-2	-2	·
Cc1cc(C)n(C(C)Sc2ccccc2)n1 (configuration not stated)	·	0	·	14*	1	-5
Cc1nn(CC(=O)N2CCCC2)c(=O)c2cc3cc(F)ccc3n12	·	0	·	-5	-1	·
Cc1nn(C)cc1C(C(=O)NC1CCCCC1)N(C(=O)Cc1cccs1)c1ccc(F)cc1 (configuration not stated)	0	1	2	4	-1	·
Cc1ccc(NC(=O)c2cc3ccccc3oc2=N)cc1	·	0	·	-7	0	·
O=C(Nn1c(C2CCC2)nc2ccccc2c1=O)C1CCC1	1	-1	-1	13*	-2	-8
CCOc1ccc(-c2c(C(=O)N/N=C/c3ccc(O)cc3)nnn2-c2nonc2N)cc1	1	0	1	9.6*	0	2
Cc1nnc(NC(=O)c2cc(-c3ccncc3)nc3c(C)cccc23)s1	·	-1	·	15*	-1	5
Cc1nc(NC(=O)COC(=O)c2ccc(CO)cc2)c(Cl)cc1Cl	·	0	·	-9	1	·
CCCCc1ccc(NC(=O)N[C@H](C(=O)O)C(C)CC)cc1 (some centres not stated)	0	-1	-1	13*	-3	1
COC(=O)c1cccc(NC(=O)NC(=O)c2ccc(Cl)cc2)c1	0	0	2	-12	0	·
Cn1c(=O)c2c(nc(NCCCO)n2Cc2cccc(Br)c2)n(C)c1=O	0	0	0	11*	1	-6
CCNc1nc(NC(C)C)nc(N(C)C#N)n1	1	1	0	13*	-1	3
CC1CCCC(C)N1C(=O)COC(=O)c1ccc(Br)o1 (configuration not stated)	·	1	·	-2	1	·
CCc1cc2c(-c3ccccc3)cc(=O)oc2cc1OC(C)C(=O)NCC1CCC(C(=O)O)CC1 (configuration not stated)	·	0	·	9.8*	1	-2
O=C(NCCc1ccccc1)NC1CCCCC1	0	-1	2	12*	0	-3
CC(C)[C@H](NS(=O)(=O)c1ccc2c(c1)OCCO2)C(=O)OCC(=O)Nc1ccccc1Cl	1	3	-1	-6	0	·
Cc1cc(/C=C2\C(=N)N3N=C(S(C)(=O)=O)SC3=NC2=O)c(C)n1Cc1ccccc1	0	-1	0	-12	-1	·
CC1(C(=O)OCC(=O)Nc2ccc(S(=O)(=O)N3CCOCC3)cc2)CC1(Cl)Cl (configuration not stated)	·	6	·	-8	7	·
CCOC(=O)c1sc(C)c2c1NC1(CCCCC1)NC2=O	-1	-2	0	11*	-2	1
SMILES	TRPML3 ag	V1R ag counter	TRPN1 ag	OXTR potentiator	OXTR agonist	OXTR pot confirm
CCOc1ccc(S(=O)(=O)N2CCOCC2)c2ccccc12	·	0	·	-12	-2	·
CCOc1cccc2cc(C(=O)NCc3ccc(Cl)cc3)c(=N)oc12	·	9	·	-2	0	·
COc1ccc(OC)c(NC(=O)C(CCSC)NS(=O)(=O)c2cccs2)c1 (configuration not stated)	·	-1	·	-5	0	·
COc1ccc(-c2nnc(Nc3ccc(OC)c(C(=O)N4CCCCC4)c3)c3ccccc23)cc1	-1	2	-3	13*	0	1
Cc1ccc(SCC(=O)O/N=C(\N)c2cccc([N+](=O)[O-])c2)cc1	0	0	0	5	-1	·
COc1ccc(CCC(=O)Nc2nc(C)c(C(=O)N(C)C)s2)cc1	·	1	·	-8	1	·
O=C(O)CN(c1ccccc1F)S(=O)(=O)c1ccccc1	0	0	1	11*	1	-5
O=C(NC1CCCCC1)c1cc(S(=O)(=O)N2CCOCC2)ccc1Cl	·	0	·	-4	1	·
Cc1cc(C)n(-c2cc(C(C)(C)C)nc3c(-c4ccc(Cl)cc4)cnn23)n1	0	4	1	13*	0	7.8*
O=C(Nc1cccc(Cl)c1)Nc1cccc(Cl)c1	5	9	10	-22	14	·
Cc1noc(C)c1S(=O)(=O)N(Cc1ccccc1)C(C)C	2	-2	-2	-3	-3	·
CCOC(=O)c1c(CN2CCC(C)CC2)oc2ccc(OC)cc12	0	-1	-1	12*	-2	-5
C=CCn1c(N2CCCC2)nc2c1c(=O)[nH]c(=O)n2C	-1	-1	0	11*	0	-5
COc1ccc(-c2nc(CN3CCC(C(=O)NC4CCCC4)CC3)c(C)o2)cc1OC	·	0	·	16*	0	-4
C[C@H](CO)N1C[C@H](C)[C@@H](CN(C)S(=O)(=O)c2cccs2)Oc2ccc(NC(=O)Nc3ccccc3)cc2C1=O	·	3	·	15*	3	-7
CNC(=O)c1[nH]cnc1C(=O)Nc1ccccc1	·	0	·	3	0	·
COc1ccc(S(=O)(=O)N(C)c2ccc(C(=O)NCC3CCCO3)cc2)cc1OC (configuration not stated)	·	1	·	14*	2	-4
Cn1c(=O)c2[nH]c(-c3ccccc3Cl)c(O)c2n(C)c1=O	7	3	11	22*	1	-5
CCOc1ncccc1C(=O)OCC(=O)NC(=O)c1ccccc1	·	1	·	-7	0	·
CCc1ccc(OCC(=O)Nc2ccncc2)c(Br)c1	·	7	·	-22	12	·
S=c1[nH]nc(-c2ccncc2)n1/N=C/c1cn(-c2ccccc2)nc1-c1ccccc1	0	1	2	20*	0	7.5*
